The record followed here is ChEMBL document CHEMBL1131131, “Structure-based design of beta-lactamase inhibitors. 2. Synthesis and evaluation of bridged sulfactams and oxamazins” (J Med Chem, 1998).

As usually defined, the MIC is the least concentration at which growth counts as inhibited. A lower MIC goes with inhibition by little substance.

≈ marks a conversion by molar mass, not a printed value. Where only a bound is given, the exact number is not on record here.

The test system of one series is Escherichia coli. The experiment in a line: Minimum inhibitory concentration against the strains of Escherichia coli that produce the beta-lactamases. The format is functional. The method, boiled down:
(§1)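 Agar dilution on Mueller-Hinton agar with twofold serial dilutions of the compound or combination. About 10⁴ organisms were spotted with a multipoint inoculator. Plates were incubated for 18 h at 35 °C. MIC was taken as the lowest concentration preventing visible growth.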

The test system of the next series is Citrobacter freundii. The experiment in a line: Minimum inhibitory concentration against the strain Citrobacter freundii 1982 that produce the beta-lactamases. It counts as functional. The method, boiled down:
as §1

A further series concerns Pseudomonas aeruginosa. The experiment in a line: Minimum inhibitory concentration against the strains of Pseudomonas aeruginosa that produce the beta-lactamases. The format is functional. In a few lines:
as §1

Series [1] is described as follows: Kinetic parameter was determined.

For the compound `NC(=O)c1ccc(NC(=O)N2CCC3C2C(=O)N3OS(=O)(=O)[O-])cc1.[Na+]` (stereo not given), the results for the MIC against Escherichia coli, in the series with Citrobacter freundii and in the series on Pseudomonas aeruginosa were 8 µg/mL, 1 µg/mL and 128 µg/mL, respectively.
The like results for `CC(C)(C)OC(=O)N1CCC2C1C(=O)N2OCC(=O)OCc1ccccc1` (stereo not given) were, in that order, above 16 µg/mL, above 16 µg/mL and above 16 µg/mL.
With `CC(C)(C)OC(=O)N1CCC2C1C(=O)N2OS(=O)(=O)[O-].[Na+]` (stereo not given), the minimal inhibitory concentration (MIC) was 4 µg/mL in the series on Escherichia coli, 4 µg/mL in the series with Citrobacter freundii and 32 µg/mL in the series on Pseudomonas aeruginosa. The Koff in series [1] was 0.12 s⁻¹. Also, the Kon in series [1] is 20 s⁻¹. Further, the Ks in series [1] is 600 µM.
For the compound `NC(=O)c1ccc(NC(=O)N2CC[C@@H]3[C@H]2C(=O)N3S(=O)(=O)O)cc1`, the values for the minimal inhibitory concentration (MIC) in the series on Escherichia coli, in the series on Citrobacter freundii and in the series on Pseudomonas aeruginosa were 16 µg/mL (≈ 45.2 µM), 0.25 µg/mL (≈ 0.706 µM) and 4 µg/mL (≈ 11.3 µM), respectively.
Take `CC(C)(C)OC(=O)N1CC[C@@H]2[C@H]1C(=O)N2S(=O)(=O)O`: the minimal inhibitory concentration (MIC) with Escherichia coli was 16 µg/mL (≈ 54.7 µM). In the series with Pseudomonas aeruginosa, this compound came in with an MIC of 8 µg/mL (≈ 27.4 µM). Further, in series [1], the Koff is below 8e-07 s⁻¹, the Kon turned out to be 12.5 s⁻¹ and the Ks amounted to 127 µM.
